Consider 1 compound from ChEMBL document CHEMBL1687733, “Topoisomerase I gene mutations at F270 in the large subunit and N184 in the small subunit contribute to the resistance mechanism of the unicellular parasite Leishmania donovani towards 3,3'-diindolylmethane” (Antimicrob Agents Chemother, 2009).

The subject of series [1] is T1, Leishmania donovani [F270L].
T1 sequence (whole entry): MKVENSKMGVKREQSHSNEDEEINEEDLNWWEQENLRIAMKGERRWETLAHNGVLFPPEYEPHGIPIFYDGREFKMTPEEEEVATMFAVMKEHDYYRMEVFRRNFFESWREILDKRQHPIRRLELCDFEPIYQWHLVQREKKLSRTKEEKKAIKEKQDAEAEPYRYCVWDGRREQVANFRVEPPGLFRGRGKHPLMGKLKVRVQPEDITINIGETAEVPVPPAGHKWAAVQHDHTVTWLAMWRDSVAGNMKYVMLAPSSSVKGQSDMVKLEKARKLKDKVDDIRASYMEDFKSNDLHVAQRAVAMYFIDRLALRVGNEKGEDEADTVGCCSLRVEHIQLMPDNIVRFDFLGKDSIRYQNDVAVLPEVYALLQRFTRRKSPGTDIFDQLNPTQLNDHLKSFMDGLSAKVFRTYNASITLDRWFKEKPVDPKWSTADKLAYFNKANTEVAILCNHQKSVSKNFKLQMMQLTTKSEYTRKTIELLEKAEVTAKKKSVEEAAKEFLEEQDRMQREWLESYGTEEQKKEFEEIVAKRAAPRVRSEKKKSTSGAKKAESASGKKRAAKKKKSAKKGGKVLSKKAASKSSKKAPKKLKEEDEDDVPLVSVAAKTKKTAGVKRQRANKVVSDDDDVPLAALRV
Briefly: Inhibition of recombinant drug-resistant Leishmania donovani LdDR50 topoisomerase 1b wild type small subunit and large subunit F270L mutant-mediated relaxation of supercoiled pBluescript SK(+) DNA at up to 50 uM after 30 mins using ethidium bromide staining. An outline of the steps:
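Reconstituted recombinant enzyme (30 fmol) with 90 fmol supercoiled pBluescript SK(+) DNA (3:1 DNA:enzyme), 30 min at 37°C with DIM (1–50 μM for fully mutant enzyme; 10 μM for single-site mutants); 4% DMSO vehicle control. Products on 1% agarose, ethidium bromide (0.5 μg/ml) stained; supercoiled monomer band quantified.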

Series [2] concerns Leishmania donovani. Put plainly: Drug uptake in wild type Leishmania donovani AG83 at 20 uM after 30 mins by spectrophotometric analysis. The conditions noted are these: in vivo, 0.5 h. It is filed as ADME, organism-based. An outline of the steps:
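Log-phase promastigotes at 3 × 10^7 cells/ml with 20 μM DIM at 22°C; aliquots at 1, 5, 10, 20 and 30 min washed three times in ice-cold PBS pH 7.4 with 0.01 N HCl, sonicated. Cell-associated DIM quantified by equilibrium dialysis and absorbance at 280 nm; three experiments in duplicate.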

The subject of series [3] is Leishmania donovani. Briefly: Ratio of antimicrobial activity against drug-resistant Leishmania donovani LdDR50 to antimicrobial activity against wild type Leishmania donovani AG83. Format: functional. An outline of the steps: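 Cells washed twice in PBS, MTT added for 4 h, acidified isopropanol stop for 20 min at room temperature, A570 read. Growth expressed as % of untreated WT OD; three experiments.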

A short description of series [4]: Binding affinity to Leishmania donovani small subunit of topoisomerase 1b.
Series [5] has as its system Leishmania donovani. Briefly: Ratio of KD for drug-resistant Leishmania donovani LdDR50 topoisomerase 1b to KD for wild type Leishmania donovani AG83 topoisomerase 1b.
Series [6] has as its target DNA topoisomerase type IB small subunit (Leishmania donovani (strain BPK282A1), UniProt E9B7X3, N184S). Put plainly: Binding affinity to recombinant drug-resistant Leishmania donovani LdDR50 topoisomerase 1b small subunit N184S mutant after 24 hrs by equilibrium dialysis method. An outline of the steps: (§1)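 Recombinant His-tagged subunits expressed in E. coli BL21(DE3) pLysS, purified on Ni-NTA then phosphocellulose, reconstituted 1:1. Enzyme 200 μM with DIM 1–20 μM in 20 mM Tris-HCl pH 7.5, 50 mM NaCl, 10 mM MgCl2 for 30 min at 37°C, then dialysed (12–14 kDa cutoff) 24 h at 25°C. Free DIM measured by absorbance (ε 6.6 × 10^4 M−1); KD from saturation plot.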
(Equilibrium dialysis compares concentrations on both sides of a semipermeable membrane.)

Series [7] is described as follows: Binding affinity to recombinant drug-resistant Leishmania donovani LdDR50 topoisomerase 1b after 24 hrs by equilibrium dialysis method. An outline of the steps: as §1

Calls of active or inactive are those of the source.

A word on the Kd: it is the free concentration of one partner at which half of the binding sites on the other are occupied at equilibrium, for simple one-to-one binding. On to `c1ccc2c(Cc3c[nH]c4ccccc34)c[nH]c2c1` [ARUNDINE], for which the inhibition result in series [1] is “inactive”. Besides, the Drug uptake entry in the series on Leishmania donovani [2] is “Active”. The Ratio with Leishmania donovani [3] was found to be 42; in the series on Leishmania donovani [5] it was 25000. Further, the values for the Kd in series [4], in series [6] and in series [7] were 0.05 µM, 380 µM and 240 µM, respectively.
